ChEMBL document CHEMBL1641604, “Application of p21 and klf2 reporter gene assays to identify selective histone deacetylase inhibitors for cancer therapy” (Bioorg Med Chem Lett, 2011)

Tests used:
HeLa [1] = assay: Induction of p21 promoter gene in human HeLa cells assessed as percent induction activity at 3 uM relative to SNDX-275; format: functional
A204 [2] = assay: Induction of klf2 promoter gene in human A204 cells assessed as percent induction activity at 3 uM relative to SNDX-275; format: functional
HeLa [3] = assay: Selectivity ratio for induction of p21 promoter gene in human HeLa cells to induction of klf2 promoter gene in human A204 cells at 3 uM; format: functional
HeLa [4] = assay: Induction of p21 promoter gene in human HeLa cells assessed as percent induction activity at 10 uM relative to SNDX-275; format: functional
A204 [5] = assay: Induction of klf2 promoter gene in human A204 cells assessed as percent induction activity at 10 uM relative to SNDX-275; format: functional
HeLa [6] = assay: Selectivity ratio for induction of p21 promoter gene in human HeLa cells to induction of klf2 promoter gene in human A204 cells at 10 uM; format: functional
HeLa [7] = assay: Antiproliferative activity against human HeLa cells assessed as growth at 3 uM after 24 hrs; format: functional; conditions: read-out: Activity
Procedure, shortened: (§1)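 HeLa and A204 cells exposed to test agents at 3 or 10 µM for 24 h. Growth is expressed as percent of vehicle-treated control cells.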

HeLa [8] = assay: Antiproliferative activity against human HeLa cells assessed as growth at 10 uM after 24 hrs; format: functional; conditions: read-out: Activity; procedure, shortened: as §1
A204 [9] = assay: Antiproliferative activity against human A204 cells assessed as growth at 3 uM after 24 hrs; format: functional; conditions: A204, 24 h, read-out: Activity; procedure, shortened: as §1
A204 [10] = assay: Antiproliferative activity against human A204 cells assessed as growth at 10 uM after 24 hrs; format: functional; conditions: A204, 24 h, read-out: Activity; procedure, shortened: as §1
Histone deacetylase 1 = Histone deacetylase 1 (Homo sapiens, UniProt Q13547); assay: Inhibition of HDAC1
Histone deacetylase 2 = Histone deacetylase 2 (Homo sapiens, UniProt Q92769); assay: Inhibition of HDAC2
Histone deacetylase 3 = Histone deacetylase 3 (Homo sapiens, UniProt O15379)
Sequence of Histone deacetylase 3 (O15379 whole entry): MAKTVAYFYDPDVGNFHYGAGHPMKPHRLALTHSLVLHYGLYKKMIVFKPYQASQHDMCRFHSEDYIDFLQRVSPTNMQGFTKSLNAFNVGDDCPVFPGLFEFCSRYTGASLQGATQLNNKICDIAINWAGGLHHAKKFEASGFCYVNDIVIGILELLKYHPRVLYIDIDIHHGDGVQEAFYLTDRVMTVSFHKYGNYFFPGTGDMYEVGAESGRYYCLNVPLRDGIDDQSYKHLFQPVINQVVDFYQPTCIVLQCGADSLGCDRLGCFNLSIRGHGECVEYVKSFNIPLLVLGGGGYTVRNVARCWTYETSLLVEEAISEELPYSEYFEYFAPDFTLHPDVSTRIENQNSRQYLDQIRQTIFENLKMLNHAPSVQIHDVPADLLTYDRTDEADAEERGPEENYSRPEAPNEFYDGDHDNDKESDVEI

Sequence of Histone deacetylase 1 (Q13547 whole entry): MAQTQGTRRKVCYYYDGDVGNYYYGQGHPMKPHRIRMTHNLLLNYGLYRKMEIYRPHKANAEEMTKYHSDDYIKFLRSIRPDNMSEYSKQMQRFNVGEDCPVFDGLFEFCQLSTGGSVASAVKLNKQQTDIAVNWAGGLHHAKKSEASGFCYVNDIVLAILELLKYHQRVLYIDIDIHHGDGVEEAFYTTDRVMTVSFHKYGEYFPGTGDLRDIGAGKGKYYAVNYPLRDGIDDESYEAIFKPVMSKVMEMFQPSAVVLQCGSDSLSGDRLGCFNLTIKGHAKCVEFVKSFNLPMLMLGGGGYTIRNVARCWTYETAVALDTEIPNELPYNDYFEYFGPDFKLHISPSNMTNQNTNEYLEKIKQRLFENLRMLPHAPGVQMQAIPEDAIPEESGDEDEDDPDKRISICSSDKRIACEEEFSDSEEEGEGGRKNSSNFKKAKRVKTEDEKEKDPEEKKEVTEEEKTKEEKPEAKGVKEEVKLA
Sequence of Histone deacetylase 2 (Q92769 whole entry): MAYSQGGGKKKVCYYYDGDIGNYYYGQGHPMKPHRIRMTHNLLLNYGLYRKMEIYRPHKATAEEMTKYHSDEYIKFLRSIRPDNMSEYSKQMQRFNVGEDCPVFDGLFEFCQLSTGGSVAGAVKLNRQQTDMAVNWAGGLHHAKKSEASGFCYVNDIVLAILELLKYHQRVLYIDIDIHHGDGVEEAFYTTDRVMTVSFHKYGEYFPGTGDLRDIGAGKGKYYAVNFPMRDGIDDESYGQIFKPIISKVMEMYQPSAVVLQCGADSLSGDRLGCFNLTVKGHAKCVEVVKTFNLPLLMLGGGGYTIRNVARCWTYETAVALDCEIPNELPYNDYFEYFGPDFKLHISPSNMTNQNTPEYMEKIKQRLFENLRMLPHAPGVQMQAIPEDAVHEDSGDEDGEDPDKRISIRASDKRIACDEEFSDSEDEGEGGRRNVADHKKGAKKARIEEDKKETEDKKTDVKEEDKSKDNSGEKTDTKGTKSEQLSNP

SMILES	Activity (HeLa [1])	Activity (A204 [2])	Activity (HeLa [3])	Activity (HeLa [4])	Activity (A204 [5])	Activity (HeLa [6])	growth at 3 µM (HeLa [7])	growth at 10 µM (HeLa [8])	growth at 3 µM (A204 [9])	growth at 10 µM (A204 [10])	IC50 (Histone deacetylase 1)	IC50 (Histone deacetylase 2)	IC50 (Histone deacetylase 3)
COCCNC(C(=O)Nc1ccc(C(F)(F)F)cc1)c1ccc(/C=C/C(=O)Nc2ccccc2N)cc1 (stereo not drawn)	36%	45%	0.8	64%	56%	1.1							
Nc1ccccc1NC(=O)/C=C/c1ccc(C(NCCN2CCCCC2)C(=O)Nc2ccc(-c3ccc(C4CC4)cc3)cc2)cc1 (stereo not drawn)	143%	65%	2.2	187%	90%	2.1	103%	81%	93%	89%	50 nM	240 nM	360 nM
Nc1ccccc1NC(=O)/C=C/c1ccc(C(NCCC2CCOCC2)C(=O)Nc2ccc(C(F)(F)F)cc2)cc1 (stereo not drawn)	53%	55%	1	64%	58%	1.1					200 nM	800 nM	1000 nM
CN(CCN1CCOCC1)C(C(=O)Nc1ccc(OC(F)(F)F)cc1)c1ccc(/C=C/C(=O)Nc2ccccc2N)cc1 (stereo not drawn)	61%	39%	1.6	109%	71%	1.5							
CN(C)CCNC(C(=O)Nc1ccc(OC(F)(F)F)cc1)c1ccc(/C=C/C(=O)Nc2ccccc2N)cc1 (stereo not drawn)	152%	85%	1.8	182%	74%	2.5							
CC(CNC(C(=O)Nc1ccc(OC(F)(F)F)cc1)c1ccc(/C=C/C(=O)Nc2ccccc2N)cc1)N1CCOCC1 (stereo not drawn)	160%	72%	2.2	104%	44%	2.4	107%	83%	97%	93%			
Nc1ccccc1NC(=O)/C=C/c1ccc(C(NCCC2(O)CCOCC2)C(=O)Nc2ccc(C(F)(F)F)cc2)cc1 (stereo not drawn)	55%	64%	0.9	96%	68%	1.4							
Nc1ccccc1NC(=O)/C=C/c1ccc(C(NCCCN2CCOCC2)C(=O)Nc2ccc(C(F)(F)F)cc2)cc1 (stereo not drawn)	139%	73%	1.9	130%	79%	1.7							
Nc1ccccc1NC(=O)/C=C/c1ccc(C(NCCN2CCCCC2)C(=O)Nc2ccc(C(F)(F)F)cc2)cc1 (stereo not drawn)	163%	69%	2.4	77%	85%	0.9							
Nc1ccccc1NC(=O)/C=C/c1ccc(C(NCCN2CCCCC2)C(=O)Nc2ccc(-c3ccc(C(F)(F)F)cc3F)cc2)cc1 (stereo not drawn)	110%	65%	1.7	153%	84%	1.8							
CC(C)c1ccc(-c2ccc(NC(=O)C(NCCN3CCCCC3)c3ccc(/C=C/C(=O)Nc4ccccc4N)cc3)cc2)cc1 (stereo not drawn)	77%	42%	1.8	130%	63%	2.1							
Nc1ccccc1NC(=O)/C=C/c1ccc(C(NCCN2CCSCC2)C(=O)Nc2ccc(C(F)(F)F)cc2)cc1 (stereo not drawn)	71%	77%	0.9	95%	63%	1.5							
Nc1ccccc1NC(=O)/C=C/c1ccc(C(N)C(=O)Nc2ccc(C(F)(F)F)cc2)cc1 (stereo not drawn)	31%	32%	1	73%	40%	1.8							
Nc1ccccc1NC(=O)/C=C/c1ccc(C(NCCCN2CCOCC2)C(=O)Nc2ccc(OC(F)(F)F)cc2)cc1 (stereo not drawn)	83%	38%	2.2	144%	58%	2.5							
